# In article PMC3188443 (Biochemical pharmacology, 2010):
# Ends that are not written are not given here.
# Tests used:
# [1] = target: His-tagged murine Stat3 protein (murine) (UniProt P42227); test: fluorescence polarisation
# [2] = target: His-tagged murine Stat3 protein (murine) (UniProt P42227); test: SPR
# Stat3 [3] = target: T1, Stat3 (Mus musculus, UniProt P42227); type: binding, murine; settings: 150 nM His-Stat3, unlabeled peptide
# Stat3 [4] = target: T1, Stat3; test: Surface Plasmon Resonance analysis of binding to immobilized His-tagged Stat3; design: species or system murine; settings: 0-5 μM peptide as analyte
# In short: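 His-tagged Stat3 expressed in E. coli BL21(DE3), purified on a Ni-ion Sepharose column, and captured on a HisCap sensor chip by injecting 50 μg/ml protein. Analytes were unphosphorylated or phosphotyrosine gp-130 heptapeptides at 0-5 μM, passed over the chip. Running buffer was 1X PBS, 0.5% DMSO. Association and dissociation rate constants were fitted, and KD was taken as their ratio.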
# T1 sequence (P42227 whole entry): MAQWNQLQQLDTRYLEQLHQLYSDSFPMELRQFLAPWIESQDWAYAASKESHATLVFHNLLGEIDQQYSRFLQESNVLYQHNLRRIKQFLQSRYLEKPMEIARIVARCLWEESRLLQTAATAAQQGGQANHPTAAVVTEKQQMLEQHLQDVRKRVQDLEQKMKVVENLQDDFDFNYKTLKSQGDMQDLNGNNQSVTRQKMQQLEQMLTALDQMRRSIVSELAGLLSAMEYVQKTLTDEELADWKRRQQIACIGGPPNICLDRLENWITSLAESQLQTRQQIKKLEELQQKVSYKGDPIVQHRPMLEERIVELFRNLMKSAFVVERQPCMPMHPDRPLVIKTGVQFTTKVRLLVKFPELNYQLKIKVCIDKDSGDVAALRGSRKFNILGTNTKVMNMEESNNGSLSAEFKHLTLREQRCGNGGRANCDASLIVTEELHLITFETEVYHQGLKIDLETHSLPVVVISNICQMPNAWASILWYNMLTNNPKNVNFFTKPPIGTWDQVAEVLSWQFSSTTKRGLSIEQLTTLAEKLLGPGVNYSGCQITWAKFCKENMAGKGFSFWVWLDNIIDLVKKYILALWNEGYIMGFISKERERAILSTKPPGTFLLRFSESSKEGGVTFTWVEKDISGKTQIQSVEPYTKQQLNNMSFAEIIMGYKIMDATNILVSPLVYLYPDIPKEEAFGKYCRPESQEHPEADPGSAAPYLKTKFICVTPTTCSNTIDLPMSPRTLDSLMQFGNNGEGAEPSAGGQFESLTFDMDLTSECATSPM
# His-tagged murine Stat3 protein (murine), sequence (P42227 whole entry): as above
Substance,IC50 [1] [nM],Kd [2] [nM],"inhibition in the FP assay, in words (Stat3 [3])",binding to Stat3 (SPR) (Stat3 [4])
"GpYLPQTV-NH2, high affinity Stat3-binding phosphoTyr peptide derived from the IL-6R subunit gp-130",300,24,,
GYLPQTV-NH2,,,no evidence of inhibition,no significant binding
